Columns and labels:
[1] = target: Casein kinase II subunit alpha (Homo sapiens, UniProt P68400); test: Inhibition of recombinant CK2alpha1
Outline: (§1)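 Purified recombinant kinase, 50 µL reaction. 1 µM [γ-33P]-ATP with substrate; compound added in 10% DMSO. Tested over several concentrations; IC50 in g/mL.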

[2] = target: T1, Serine/threonine-protein kinase PLK4 (Homo sapiens, UniProt O00444); test: Inhibition of recombinant SAK
T1 sequence (O00444 whole entry): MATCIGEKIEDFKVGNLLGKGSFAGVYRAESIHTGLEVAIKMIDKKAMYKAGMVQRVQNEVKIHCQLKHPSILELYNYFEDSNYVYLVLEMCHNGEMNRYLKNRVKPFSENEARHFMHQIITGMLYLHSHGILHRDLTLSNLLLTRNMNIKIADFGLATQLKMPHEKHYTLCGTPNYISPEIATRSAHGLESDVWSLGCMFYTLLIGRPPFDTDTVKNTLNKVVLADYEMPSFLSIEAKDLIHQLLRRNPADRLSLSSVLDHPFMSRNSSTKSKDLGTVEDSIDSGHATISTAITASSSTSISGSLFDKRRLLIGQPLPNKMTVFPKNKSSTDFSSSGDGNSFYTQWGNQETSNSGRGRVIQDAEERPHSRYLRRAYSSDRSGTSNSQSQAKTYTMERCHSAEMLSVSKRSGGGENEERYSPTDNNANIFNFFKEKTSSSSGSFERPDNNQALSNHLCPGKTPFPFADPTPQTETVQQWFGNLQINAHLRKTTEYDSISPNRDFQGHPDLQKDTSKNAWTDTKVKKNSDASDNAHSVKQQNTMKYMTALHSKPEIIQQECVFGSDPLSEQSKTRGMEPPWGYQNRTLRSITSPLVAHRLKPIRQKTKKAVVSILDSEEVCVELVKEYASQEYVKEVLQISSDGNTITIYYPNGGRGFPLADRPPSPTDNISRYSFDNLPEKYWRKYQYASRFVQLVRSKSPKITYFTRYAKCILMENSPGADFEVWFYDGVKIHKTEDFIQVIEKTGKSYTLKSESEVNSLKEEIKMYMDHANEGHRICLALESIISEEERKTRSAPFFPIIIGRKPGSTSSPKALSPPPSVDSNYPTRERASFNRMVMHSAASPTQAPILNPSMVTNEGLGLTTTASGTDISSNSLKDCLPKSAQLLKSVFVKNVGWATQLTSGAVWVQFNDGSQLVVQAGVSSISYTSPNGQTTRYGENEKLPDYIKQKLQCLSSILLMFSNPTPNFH

[3] = target: Insulin-like growth factor 1 receptor (Homo sapiens, UniProt P08069); test: Inhibition of recombinant IGF1R; outline: as §1
[4] = target: T2, Receptor-type tyrosine-protein kinase FLT3 (Homo sapiens, UniProt P36888); test: Inhibition of recombinant FLT3; outline: as §1
T2 sequence (P36888 whole entry): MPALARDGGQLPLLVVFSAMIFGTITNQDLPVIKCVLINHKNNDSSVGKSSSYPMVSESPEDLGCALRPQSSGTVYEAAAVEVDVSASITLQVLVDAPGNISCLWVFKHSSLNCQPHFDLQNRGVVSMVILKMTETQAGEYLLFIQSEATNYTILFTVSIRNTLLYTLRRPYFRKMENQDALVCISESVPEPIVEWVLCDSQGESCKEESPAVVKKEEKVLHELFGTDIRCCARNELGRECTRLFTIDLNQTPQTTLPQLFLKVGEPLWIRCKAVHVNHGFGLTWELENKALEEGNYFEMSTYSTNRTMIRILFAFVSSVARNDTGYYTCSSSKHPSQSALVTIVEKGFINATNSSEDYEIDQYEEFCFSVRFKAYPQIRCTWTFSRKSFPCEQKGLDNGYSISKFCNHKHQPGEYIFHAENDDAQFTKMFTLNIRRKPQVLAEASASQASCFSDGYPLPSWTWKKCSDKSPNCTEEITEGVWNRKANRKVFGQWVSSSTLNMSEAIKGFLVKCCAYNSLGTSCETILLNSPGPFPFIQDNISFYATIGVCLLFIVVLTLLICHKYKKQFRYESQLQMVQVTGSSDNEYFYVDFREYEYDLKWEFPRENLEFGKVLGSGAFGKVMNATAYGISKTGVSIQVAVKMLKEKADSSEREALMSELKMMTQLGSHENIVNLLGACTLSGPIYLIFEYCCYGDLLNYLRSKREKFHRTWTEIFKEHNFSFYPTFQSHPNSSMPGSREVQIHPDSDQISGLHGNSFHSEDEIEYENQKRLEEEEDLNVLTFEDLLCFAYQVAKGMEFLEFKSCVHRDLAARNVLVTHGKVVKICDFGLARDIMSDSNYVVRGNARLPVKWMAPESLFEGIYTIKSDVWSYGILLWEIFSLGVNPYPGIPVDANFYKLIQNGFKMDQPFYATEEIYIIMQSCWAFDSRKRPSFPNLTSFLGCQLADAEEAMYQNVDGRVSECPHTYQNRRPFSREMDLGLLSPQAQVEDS

[5] = target: Vascular endothelial growth factor receptor 2 (Homo sapiens, UniProt P35968); test: Inhibition of recombinant VEGFR2; outline: as §1
[6] = target: Vascular endothelial growth factor receptor 3 (Homo sapiens, UniProt P35916); test: Inhibition of recombinant VEGFR3; outline: as §1
[7] = target: T3, NUAK family SNF1-like kinase 1 (Homo sapiens, UniProt O60285); test: Inhibition of recombinant ARK5
T3 sequence (O60285 whole entry): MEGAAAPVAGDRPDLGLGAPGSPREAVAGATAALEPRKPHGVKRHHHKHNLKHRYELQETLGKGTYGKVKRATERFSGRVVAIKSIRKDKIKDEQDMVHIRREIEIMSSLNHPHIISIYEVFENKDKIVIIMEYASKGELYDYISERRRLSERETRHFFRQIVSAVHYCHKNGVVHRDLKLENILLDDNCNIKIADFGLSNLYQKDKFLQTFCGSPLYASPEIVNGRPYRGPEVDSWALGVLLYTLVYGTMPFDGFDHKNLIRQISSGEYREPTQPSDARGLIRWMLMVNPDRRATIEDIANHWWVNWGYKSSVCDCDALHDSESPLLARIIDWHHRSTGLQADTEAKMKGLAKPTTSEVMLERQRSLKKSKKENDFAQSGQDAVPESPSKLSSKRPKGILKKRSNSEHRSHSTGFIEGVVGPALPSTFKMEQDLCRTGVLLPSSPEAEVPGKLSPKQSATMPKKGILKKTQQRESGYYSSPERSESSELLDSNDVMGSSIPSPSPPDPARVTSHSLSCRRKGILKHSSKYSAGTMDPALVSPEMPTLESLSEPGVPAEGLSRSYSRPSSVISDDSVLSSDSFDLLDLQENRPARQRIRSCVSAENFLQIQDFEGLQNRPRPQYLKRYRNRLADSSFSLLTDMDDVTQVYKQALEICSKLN

Angiopoietin-1 receptor = Angiopoietin-1 receptor (Homo sapiens, UniProt Q02763); test: Inhibition of recombinant TIE2
Ephrin type-B receptor 4 = target: T4, Ephrin type-B receptor 4 (Homo sapiens, UniProt P54760); test: Inhibition of recombinant EPHB4; outline: as §1
T4 sequence (P54760 whole entry): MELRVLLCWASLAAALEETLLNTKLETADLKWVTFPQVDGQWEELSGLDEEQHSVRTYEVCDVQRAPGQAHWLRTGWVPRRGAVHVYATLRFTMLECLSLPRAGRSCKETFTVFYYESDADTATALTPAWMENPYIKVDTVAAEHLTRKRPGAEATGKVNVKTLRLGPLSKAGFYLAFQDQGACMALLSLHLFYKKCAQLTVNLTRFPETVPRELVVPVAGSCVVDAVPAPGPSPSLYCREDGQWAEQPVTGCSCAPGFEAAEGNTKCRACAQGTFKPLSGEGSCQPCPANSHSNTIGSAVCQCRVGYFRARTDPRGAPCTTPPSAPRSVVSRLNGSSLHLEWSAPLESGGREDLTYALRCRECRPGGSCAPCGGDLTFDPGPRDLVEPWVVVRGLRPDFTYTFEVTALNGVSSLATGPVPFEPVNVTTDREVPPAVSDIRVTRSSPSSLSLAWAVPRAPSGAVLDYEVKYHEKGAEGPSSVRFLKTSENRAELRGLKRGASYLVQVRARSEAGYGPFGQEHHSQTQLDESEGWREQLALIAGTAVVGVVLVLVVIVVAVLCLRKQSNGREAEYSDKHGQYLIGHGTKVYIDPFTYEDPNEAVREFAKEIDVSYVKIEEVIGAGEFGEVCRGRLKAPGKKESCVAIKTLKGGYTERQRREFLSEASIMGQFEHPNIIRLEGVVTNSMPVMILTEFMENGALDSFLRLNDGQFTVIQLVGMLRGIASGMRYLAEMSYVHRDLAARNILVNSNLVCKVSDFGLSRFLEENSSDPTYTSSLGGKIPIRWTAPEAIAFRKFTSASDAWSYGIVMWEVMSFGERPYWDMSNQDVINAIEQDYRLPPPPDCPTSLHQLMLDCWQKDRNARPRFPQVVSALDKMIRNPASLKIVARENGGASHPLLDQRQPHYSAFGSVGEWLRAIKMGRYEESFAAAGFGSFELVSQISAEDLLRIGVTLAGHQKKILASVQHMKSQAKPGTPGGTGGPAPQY

[8] = target: Receptor tyrosine-protein kinase erbB-2 (Homo sapiens, UniProt P04626); test: Inhibition of recombinant ERBB2
Focal adhesion kinase 1 = Focal adhesion kinase 1 (Homo sapiens, UniProt Q05397); test: Inhibition of recombinant FAK
[9] = target: RAC-alpha serine/threonine-protein kinase (Homo sapiens, UniProt P31749); test: Inhibition of recombinant AKT1; outline: as §1
[10] = target: Cyclin-dependent kinase 2 (Homo sapiens, UniProt P24941); test: Inhibition of recombinant CDK2/CycA; outline: as §1
[11] = target: Mitogen-activated protein kinase kinase kinase 8 (Homo sapiens, UniProt P41279); test: Inhibition of recombinant COT
[12] = target: Serine/threonine-protein kinase PLK1 (Homo sapiens, UniProt P53350); test: Inhibition of recombinant PLK1
[13] = target: Platelet-derived growth factor receptor beta (Homo sapiens, UniProt P09619); test: Inhibition of recombinant PDGFRbeta
[14] = target: Cyclin-dependent kinase 4/G1/S-specific cyclin-D1 (Homo sapiens, UniProt P11802); test: Inhibition of recombinant CDK4/CycD1
Aurora kinase B = Aurora kinase B (Homo sapiens, UniProt Q96GD4); test: Inhibition of recombinant Aurora B; outline: as §1
[15] = target: Serine/threonine-protein kinase B-raf (Homo sapiens, UniProt P15056, V600E); test: Inhibition of recombinant B-RAF-V600E mutant; outline: as §1
Aurora kinase A = target: T5, Aurora kinase A (Homo sapiens, UniProt O14965); test: Inhibition of recombinant Aurora A; outline: as §1
T5 sequence (O14965 whole entry): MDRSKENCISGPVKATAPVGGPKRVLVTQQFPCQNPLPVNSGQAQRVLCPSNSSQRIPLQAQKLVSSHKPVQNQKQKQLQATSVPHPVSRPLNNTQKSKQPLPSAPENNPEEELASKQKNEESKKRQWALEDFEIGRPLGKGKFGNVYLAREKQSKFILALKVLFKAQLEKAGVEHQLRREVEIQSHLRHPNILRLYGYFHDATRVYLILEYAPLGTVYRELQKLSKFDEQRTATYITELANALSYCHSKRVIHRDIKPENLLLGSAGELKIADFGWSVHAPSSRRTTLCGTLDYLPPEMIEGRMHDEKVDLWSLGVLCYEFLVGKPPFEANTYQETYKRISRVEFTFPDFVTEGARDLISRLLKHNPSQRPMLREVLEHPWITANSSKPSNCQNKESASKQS

Chain of RAC-alpha serine/threonine-protein kinase (P31749 whole entry): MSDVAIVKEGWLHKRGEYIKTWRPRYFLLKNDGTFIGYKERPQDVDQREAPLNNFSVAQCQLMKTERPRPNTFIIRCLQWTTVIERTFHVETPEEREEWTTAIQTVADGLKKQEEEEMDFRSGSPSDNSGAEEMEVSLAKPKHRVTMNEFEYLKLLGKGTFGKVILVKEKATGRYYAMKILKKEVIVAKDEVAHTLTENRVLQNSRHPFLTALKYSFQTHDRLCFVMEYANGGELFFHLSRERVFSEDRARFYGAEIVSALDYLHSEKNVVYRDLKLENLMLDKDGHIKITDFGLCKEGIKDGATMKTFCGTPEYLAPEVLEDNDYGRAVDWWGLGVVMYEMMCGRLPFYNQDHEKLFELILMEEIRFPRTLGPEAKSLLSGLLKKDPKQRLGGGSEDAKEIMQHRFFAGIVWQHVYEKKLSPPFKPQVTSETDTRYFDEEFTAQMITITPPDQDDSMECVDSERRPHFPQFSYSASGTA
Chain of Casein kinase II subunit alpha (P68400 whole entry): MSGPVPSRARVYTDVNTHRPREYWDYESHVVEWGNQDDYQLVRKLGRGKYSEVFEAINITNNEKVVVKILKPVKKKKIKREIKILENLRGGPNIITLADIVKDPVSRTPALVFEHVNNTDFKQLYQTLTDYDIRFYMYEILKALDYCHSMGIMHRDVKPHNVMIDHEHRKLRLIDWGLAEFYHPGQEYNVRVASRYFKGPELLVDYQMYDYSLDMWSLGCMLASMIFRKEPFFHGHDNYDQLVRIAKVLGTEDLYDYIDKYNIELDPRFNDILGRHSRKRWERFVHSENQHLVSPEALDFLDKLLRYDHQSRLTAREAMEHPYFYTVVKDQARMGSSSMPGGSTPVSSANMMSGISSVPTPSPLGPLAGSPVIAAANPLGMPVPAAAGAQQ
Chain of Serine/threonine-protein kinase PLK1 (P53350 whole entry): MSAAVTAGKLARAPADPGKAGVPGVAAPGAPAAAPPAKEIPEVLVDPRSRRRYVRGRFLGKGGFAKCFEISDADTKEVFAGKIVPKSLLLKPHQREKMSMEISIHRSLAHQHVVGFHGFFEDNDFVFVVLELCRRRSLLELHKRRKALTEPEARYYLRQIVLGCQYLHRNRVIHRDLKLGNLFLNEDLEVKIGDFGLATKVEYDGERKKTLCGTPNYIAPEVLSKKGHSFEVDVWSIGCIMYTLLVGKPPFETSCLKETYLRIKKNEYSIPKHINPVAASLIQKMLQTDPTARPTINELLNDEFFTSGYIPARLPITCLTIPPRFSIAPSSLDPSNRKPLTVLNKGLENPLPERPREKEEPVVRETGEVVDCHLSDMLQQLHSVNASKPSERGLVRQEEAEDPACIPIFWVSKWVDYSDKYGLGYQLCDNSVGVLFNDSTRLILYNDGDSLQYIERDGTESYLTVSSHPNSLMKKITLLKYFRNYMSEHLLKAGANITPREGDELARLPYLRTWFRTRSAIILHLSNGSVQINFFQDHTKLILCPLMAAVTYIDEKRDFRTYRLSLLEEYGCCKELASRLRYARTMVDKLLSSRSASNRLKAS
Chain of Receptor tyrosine-protein kinase erbB-2 (P04626 whole entry): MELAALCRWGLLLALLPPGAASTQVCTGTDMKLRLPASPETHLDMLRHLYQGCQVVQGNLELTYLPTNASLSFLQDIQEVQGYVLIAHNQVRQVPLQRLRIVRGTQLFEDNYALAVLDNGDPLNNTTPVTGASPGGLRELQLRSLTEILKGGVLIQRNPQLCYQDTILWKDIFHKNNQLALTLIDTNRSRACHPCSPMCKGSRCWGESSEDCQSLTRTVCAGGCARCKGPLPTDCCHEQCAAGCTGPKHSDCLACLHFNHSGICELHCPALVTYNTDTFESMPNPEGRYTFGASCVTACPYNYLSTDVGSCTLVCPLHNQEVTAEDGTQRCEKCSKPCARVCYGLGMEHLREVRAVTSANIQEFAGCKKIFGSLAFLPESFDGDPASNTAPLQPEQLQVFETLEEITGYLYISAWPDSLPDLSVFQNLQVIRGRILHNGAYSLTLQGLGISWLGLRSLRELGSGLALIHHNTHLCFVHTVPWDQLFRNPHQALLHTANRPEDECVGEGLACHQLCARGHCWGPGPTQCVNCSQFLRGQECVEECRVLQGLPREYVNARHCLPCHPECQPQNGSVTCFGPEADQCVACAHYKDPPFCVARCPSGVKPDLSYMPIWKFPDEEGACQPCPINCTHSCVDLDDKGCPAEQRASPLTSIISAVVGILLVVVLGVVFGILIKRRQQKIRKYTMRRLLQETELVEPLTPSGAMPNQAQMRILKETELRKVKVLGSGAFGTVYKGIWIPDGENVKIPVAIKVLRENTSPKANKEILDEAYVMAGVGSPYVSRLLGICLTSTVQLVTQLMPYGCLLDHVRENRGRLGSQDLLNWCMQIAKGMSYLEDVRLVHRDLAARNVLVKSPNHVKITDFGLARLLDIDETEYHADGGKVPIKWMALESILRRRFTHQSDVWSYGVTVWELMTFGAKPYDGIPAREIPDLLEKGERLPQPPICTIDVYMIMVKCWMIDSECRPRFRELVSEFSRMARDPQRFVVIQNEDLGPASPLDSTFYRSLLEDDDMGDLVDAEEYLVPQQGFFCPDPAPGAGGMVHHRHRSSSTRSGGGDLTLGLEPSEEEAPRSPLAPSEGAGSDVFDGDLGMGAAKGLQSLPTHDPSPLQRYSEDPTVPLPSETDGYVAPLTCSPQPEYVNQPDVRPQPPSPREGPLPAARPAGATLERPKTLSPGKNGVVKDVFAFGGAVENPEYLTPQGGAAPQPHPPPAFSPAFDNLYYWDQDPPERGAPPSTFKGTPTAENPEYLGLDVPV
Chain of Platelet-derived growth factor receptor beta (P09619 whole entry): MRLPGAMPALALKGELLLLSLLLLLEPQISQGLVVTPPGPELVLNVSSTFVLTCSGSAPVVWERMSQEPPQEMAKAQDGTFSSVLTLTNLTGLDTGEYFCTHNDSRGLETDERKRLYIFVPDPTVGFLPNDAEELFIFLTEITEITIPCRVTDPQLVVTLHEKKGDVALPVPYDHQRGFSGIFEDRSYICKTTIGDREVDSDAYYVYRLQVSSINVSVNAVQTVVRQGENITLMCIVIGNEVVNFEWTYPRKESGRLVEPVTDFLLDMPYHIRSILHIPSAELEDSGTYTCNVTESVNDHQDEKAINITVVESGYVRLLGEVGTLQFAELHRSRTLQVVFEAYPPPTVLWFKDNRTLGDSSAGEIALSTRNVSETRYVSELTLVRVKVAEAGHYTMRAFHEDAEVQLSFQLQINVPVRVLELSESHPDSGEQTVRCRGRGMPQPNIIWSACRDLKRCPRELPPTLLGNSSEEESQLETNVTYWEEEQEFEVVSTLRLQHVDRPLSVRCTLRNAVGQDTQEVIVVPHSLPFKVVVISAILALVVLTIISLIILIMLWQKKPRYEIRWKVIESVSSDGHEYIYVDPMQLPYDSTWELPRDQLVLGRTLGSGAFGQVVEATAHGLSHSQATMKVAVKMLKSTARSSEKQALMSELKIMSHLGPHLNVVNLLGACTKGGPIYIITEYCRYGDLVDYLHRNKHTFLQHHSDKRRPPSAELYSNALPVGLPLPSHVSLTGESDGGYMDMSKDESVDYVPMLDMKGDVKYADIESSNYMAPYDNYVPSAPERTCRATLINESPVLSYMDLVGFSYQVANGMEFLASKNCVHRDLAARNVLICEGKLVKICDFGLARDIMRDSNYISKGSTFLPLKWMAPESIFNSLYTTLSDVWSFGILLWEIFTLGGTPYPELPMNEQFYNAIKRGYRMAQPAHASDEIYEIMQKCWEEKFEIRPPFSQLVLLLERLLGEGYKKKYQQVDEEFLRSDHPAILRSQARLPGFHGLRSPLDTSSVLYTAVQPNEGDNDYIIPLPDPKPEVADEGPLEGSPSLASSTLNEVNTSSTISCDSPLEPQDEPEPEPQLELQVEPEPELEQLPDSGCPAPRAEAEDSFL
Chain of Aurora kinase B (Q96GD4 whole entry): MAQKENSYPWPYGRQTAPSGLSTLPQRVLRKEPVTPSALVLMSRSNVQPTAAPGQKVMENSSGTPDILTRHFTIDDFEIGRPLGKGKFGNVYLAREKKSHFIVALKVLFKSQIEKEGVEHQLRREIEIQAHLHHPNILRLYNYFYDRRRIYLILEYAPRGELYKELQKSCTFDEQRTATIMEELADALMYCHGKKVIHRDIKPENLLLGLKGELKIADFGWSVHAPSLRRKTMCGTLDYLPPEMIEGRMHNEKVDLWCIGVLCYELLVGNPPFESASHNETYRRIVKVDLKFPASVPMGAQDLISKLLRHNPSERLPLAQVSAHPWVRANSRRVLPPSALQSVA
Chain of Mitogen-activated protein kinase kinase kinase 8 (P41279 whole entry): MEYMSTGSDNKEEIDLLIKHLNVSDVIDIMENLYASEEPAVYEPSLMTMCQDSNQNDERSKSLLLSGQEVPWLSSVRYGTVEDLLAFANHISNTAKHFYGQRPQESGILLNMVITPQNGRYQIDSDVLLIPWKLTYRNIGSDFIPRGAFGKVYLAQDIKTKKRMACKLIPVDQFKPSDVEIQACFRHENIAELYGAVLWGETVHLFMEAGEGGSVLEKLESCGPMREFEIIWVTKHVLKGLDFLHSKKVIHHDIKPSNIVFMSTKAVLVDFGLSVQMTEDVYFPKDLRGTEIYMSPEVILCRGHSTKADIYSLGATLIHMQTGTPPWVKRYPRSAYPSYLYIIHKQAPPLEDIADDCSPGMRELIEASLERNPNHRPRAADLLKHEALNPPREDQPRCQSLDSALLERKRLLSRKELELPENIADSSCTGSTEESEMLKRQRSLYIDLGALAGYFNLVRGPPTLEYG

IC50 [8] [µM] | IC50 [12] [µM] | Compound | IC50 [1] [µM] | IC50 [4] [µM] | IC50 [7] [µM] | IC50 [9] [µM] | IC50 [10] [µM] | other results
 |  | COc1cc(O)c2c(=O)oc3cc(O)cc(C)c3c2c1 | > 36.7 |  |  |  |  | 
 |  | COc1cc(O)c2c(=O)oc3c(O)c(O)cc(C)c3c2c1 | > 34.6 | 1.83 | 1.21 |  |  | IC50 [2]: 2.87 µM; IC50 [3]: 3.15 µM; IC50 [5]: 2.22 µM; IC50 [6]: 1.35 µM
> 35.9 | > 35.9 | COc1cc(O)c(C(=O)O)c(C2=C(C)C[C@@H](O)C2=O)c1 [Alternarienonic Acid] | > 35.9 |  |  | > 35.9 | > 35.9 | IC50 (Angiopoietin-1 receptor): > 35.9 µM; IC50 (Ephrin type-B receptor 4): > 35.9 µM; IC50 (Focal adhesion kinase 1): > 35.9 µM; IC50 [11]: > 35.9 µM; IC50 [13]: > 35.9 µM; IC50 [14]: > 35.9 µM
 |  | Cc1cc(O)cc2oc(=O)c3c(O)cc(OS(=O)(=O)O)cc3c12 [Alternariol 5-O-Sulfate] |  | 0.975 | 2.21 | > 29.5 | 2.48 | IC50 [2]: 1.12 µM; IC50 [5]: 2.06 µM; IC50 (Aurora kinase B): 0.65 µM; IC50 [15]: 2.18 µM; IC50 (Aurora kinase A): 1.15 µM
 |  | Cc1cc(O)cc2oc(=O)c3c(O)cc(O)cc3c12 [CHEBI:64983] |  |  | 3.67 | > 38.7 |  | IC50 (Ephrin type-B receptor 4): > 38.7 µM; IC50 [13]: 3.44 µM; IC50 (Aurora kinase A): 2.82 µM
> 36.2 | > 36.2 | Cc1cc(O)c(O)cc1-c1cc(O)cc(O)c1C(=O)O [Desmethylaltenusin] | > 36.2 |  |  | > 36.2 | > 36.2 | 

Compound | IC50 [8] [µM] | IC50 [12] [µM] | IC50 [1] [µM] | IC50 [4] [µM] | IC50 [7] [µM] | IC50 [9] [µM] | IC50 [10] [µM] | other results
O=C1C[C@H](O)[C@@H]2c3c(ccc(O)c31)-c1ccc(O)c3c1[C@@]2(O)CCC3=O [Altertoxin I] | > 28.3 | > 28.3 | > 28.3 | 1.87 |  | > 28.3 | > 28.3 | IC50 (Aurora kinase B): 2.78 µM

From BindingDB's records for doi:10.1021/np070447m (2008)
